# Assays:
# Rat [1] = test: concentration in plasma after dosing; details: dosed: Wyeth-14643, 5.0 mg/kg, oral, Male, Sprague-Dawley
# Rat [2] = test: concentration in plasma after dosing; details: 1 h; dosed: Wyeth-14643; 5.0 mg/kg; oral; Male; Sprague-Dawley
# Rat [3] = test: concentration in plasma after dosing; details: 2 h; dosed: Bis 2-Chloroethoxy Methane; 40 mg/kg; iv; Male; Harlan Sprague Dawley
# Rat [4] = test: concentration in heart after dosing; details: 10 min; dosed: Bis 2-Chloroethoxy Methane; 20 mg/kg; iv; Female; F344
# Rat [5] = test: concentration in plasma after dosing; details: dosed: Bis 2-Chloroethoxy Methane, 40 mg/kg, iv, Male, Harlan Sprague Dawley
# Rat [6] = test: concentration in liver after dosing; details: 1 h; dosed: Bis 2-Chloroethoxy Methane; 20 mg/kg; iv; Female; F344
# Rat [7] = test: concentration in liver after dosing; details: 1 h; dosed: Bis 2-Chloroethoxy Methane; 20 mg/kg; iv; Male; F344
# Rat [8] = test: concentration in thymus after dosing; details: 4 h; dosed: Bis 2-Chloroethoxy Methane; 20 mg/kg; iv; Female; F344
# Rat [9] = test: concentration in liver after dosing; details: 5 h; dosed: Bis 2-Chloroethoxy Methane; 20 mg/kg; iv; Male; F344
# Rat [10] = test: concentration in liver after dosing; details: 20 min; dosed: Bis 2-Chloroethoxy Methane; 20 mg/kg; iv; Male; F344
# Rat [11] = test: concentration in thymus after dosing; details: 1 h; dosed: Bis 2-Chloroethoxy Methane; 20 mg/kg; iv; Female; F344
# Rat [12] = test: concentration in thymus after dosing; details: 1 h; dosed: Bis 2-Chloroethoxy Methane; 20 mg/kg; iv; Male; F344
# Rat [13] = test: concentration in liver after dosing; details: 20 min; dosed: Bis 2-Chloroethoxy Methane; 20 mg/kg; iv; Male; F344; remark: listed apart in the source
# Rat [14] = test: concentration in kidney after dosing; details: 12 h; dosed: Fluorotelomer alcohol 8+2; 80 mg/kg; oral; Female; Harlan Sprague Dawley
# Rat [15] = test: concentration in kidney after dosing; details: 12 h; dosed: Fluorotelomer alcohol 8+2; 24 mg/kg; oral; Male; Harlan Sprague Dawley
# Rat [16] = test: concentration in plasma after dosing; details: 5 min; dosed: Di-n-butyl phthalate; 100 mg/kg; oral; Male; Sprague-Dawley
# Rat [17] = test: concentration in plasma after dosing; details: 1 h; dosed: Di-n-butyl phthalate; 50 mg/kg; oral; Male; Sprague-Dawley
# Rat [18] = test: concentration in plasma after dosing; details: 2 h; dosed: Di-n-butyl phthalate; 50 mg/kg; oral; Male; Sprague-Dawley
# Rat [19] = test: concentration in plasma after dosing; details: 1 h; dosed: Di-n-butyl phthalate; 20 mg/kg; iv; Male; Sprague-Dawley
# Rat [20] = test: concentration in plasma after dosing; details: dosed: Perfluorodecanoic acid, 2 mg/kg, iv, Male, F344
# Rat [21] = test: concentration in plasma after dosing; details: dosed: Perfluorodecanoic acid, 2 mg/kg, iv, Male, F344; remark: listed apart in the source
# Rat [22] = test: concentration in kidney after dosing; details: 1848 h; dosed: Perfluorodecanoic acid; 10 mg/kg; oral; Male; Harlan Sprague Dawley
# Rat [23] = test: concentration in kidney after dosing; details: 1848 h; dosed: Perfluorodecanoic acid; 10 mg/kg; oral; Female; Harlan Sprague Dawley
# Rat [24] = test: concentration in brain after dosing; details: 1848 h; dosed: Perfluorodecanoic acid; 10 mg/kg; oral; Male; Harlan Sprague Dawley
# Rat [25] = test: concentration in plasma after dosing; details: 3 h; dosed: Primidone; 130 mg/kg; oral; Male; Harlan Sprague Dawley
# Rat [26] = test: concentration in plasma after dosing; details: 9 h; dosed: Primidone; 80 mg/kg; oral; Female; F344
# Rat [27] = test: concentration in plasma after dosing; details: 1 h; dosed: Thiodiglycolic Acid; 20 mg/kg; iv; Female; Harlan Sprague Dawley
# Rat [28] = test: concentration in plasma after dosing; details: 20 min; dosed: Thiodiglycolic Acid; 20 mg/kg; iv; Female; Harlan Sprague Dawley
# Rat [29] = test: concentration in liver after dosing; details: 3 h; dosed: Thiodiglycolic Acid; 20 mg/kg; iv; Female; Harlan Sprague Dawley
# Rat [30] = test: concentration in heart after dosing; details: 20 min; dosed: Thiodiglycolic Acid; 20 mg/kg; iv; Female; Harlan Sprague Dawley
# Rat [31] = test: concentration in liver after dosing; details: 10 h; dosed: Thiodiglycolic Acid; 20 mg/kg; iv; Female; Harlan Sprague Dawley
# Rat [32] = test: concentration in thymus after dosing; details: 6.667 h; dosed: Thiodiglycolic Acid; 20 mg/kg; iv; Female; Harlan Sprague Dawley
# Rat [33] = test: concentration in plasma after dosing; details: dosed: dichloroacetic acid, 100 mg/kg, oral, Male, F344
# Rat [34] = test: concentration in plasma after dosing; details: dosed: dichloroacetic acid, 100 mg/kg, oral, Male, F344; remark: listed apart in the source
# human = test: concentration in blood after dosing; details: dosed: trichloroethylene, 100 ppm, inhalation, duration: 6 hr, person
# How it was run: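 Points were largely digitised from plot screenshots with WebPlotDigitizer or otherwise copied from tables, and they remain in the units each source reported. They come from published in vivo toxicokinetic studies and two structured collections. Sampling and analytical methods follow each source and were often not reported.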
structure (smiles),measurement,setting,value
Cc1cccc(Nc2cc(Cl)nc(SCC(=O)O)n2)c1C,concentration in plasma,Rat [1]; 2 h,1920 ng/mL
same,concentration in plasma,Rat [1]; 6 h,999 ng/mL
same,concentration in plasma,Rat [2],5440 ng/mL
ClCCOCOCCCl [Bis 2-Chloroethoxy Methane],concentration in plasma,Rat [3],840 ng/mL
same,concentration in heart,Rat [4],12100 ng/g
same,concentration in plasma,Rat [5]; 20 min,8380 ng/mL
same,concentration in plasma,Rat [5]; 6.667 h,25.4 ng/mL
same,concentration in liver,Rat [6],610 ng/g
same,concentration in liver,Rat [7],2410 ng/g
same,concentration in thymus,Rat [8],108 ng/g
same,concentration in liver,Rat [9],42.7 ng/g
same,concentration in liver,Rat [10],3690 ng/g
same,concentration in thymus,Rat [11],3420 ng/g
same,concentration in thymus,Rat [12],7380 ng/g
same,concentration in liver,Rat [13],3030 ng/g
OCCC(F)(F)C(F)(F)C(F)(F)C(F)(F)C(F)(F)C(F)(F)C(F)(F)C(F)(F)F [Fluorotelomer alcohol 8+2],concentration in kidney,Rat [14],351 ng/g
same,concentration in kidney,Rat [15],187 ng/g
CCCCOC(=O)c1ccccc1C(=O)O [Mono-n-butyl phthalate],concentration in plasma,Rat [16],1430 ng/mL
same,concentration in plasma,Rat [17],8650 ng/mL
same,concentration in plasma,Rat [18],809 ng/mL
same,concentration in plasma,Rat [19],2550 ng/mL
O=C(O)C(F)(F)C(F)(F)C(F)(F)C(F)(F)C(F)(F)C(F)(F)C(F)(F)C(F)(F)C(F)(F)F [Perfluorodecanoic acid],concentration in plasma,Rat [20]; 1 h,6520 ng/mL
same,concentration in plasma,Rat [20]; 528 h,4120 ng/mL
same,concentration in plasma,Rat [20]; 3360 h,71.5 ng/mL
same,concentration in plasma,Rat [21]; 5 min,7130 ng/mL
same,concentration in plasma,Rat [21]; 192 h,3040 ng/mL
same,concentration in kidney,Rat [22],6050 ng/g
same,concentration in kidney,Rat [23],10100 ng/g
same,concentration in brain,Rat [24],531 ng/g
CCC1(c2ccccc2)C(=O)NC(=O)NC1=O [Phenobarbital],concentration in plasma,Rat [25],1210 ng/mL
same,concentration in plasma,Rat [26],2370 ng/mL
O=C(O)CSCC(=O)O [Thiodiglycolic Acid],concentration in plasma,Rat [27],4150 ng/mL
same,concentration in plasma,Rat [28],16300 ng/mL
same,concentration in liver,Rat [29],3470 ng/g
same,concentration in heart,Rat [30],5330 ng/g
same,concentration in liver,Rat [31],4910 ng/g
same,concentration in thymus,Rat [32],329 ng/g
O=C(O)C(Cl)Cl [dichloroacetic acid],concentration in plasma,Rat [33]; 5 min,20900 ng/mL
same,concentration in plasma,Rat [33]; 2 h,57500 ng/mL
same,concentration in plasma,Rat [34]; 10 min,11900 ng/mL
same,concentration in plasma,Rat [34]; 4 h,55600 ng/mL
O=C(O)C(Cl)(Cl)Cl [trichloroacetic acid],concentration in blood,human; 0 h,11900 ng/mL
same,concentration in blood,human; 18 h,32600 ng/mL
same,concentration in blood,human; 24 h,50300 ng/mL
same,concentration in blood,human; 42 h,32200 ng/mL
same,concentration in blood,human; 48 h,51100 ng/mL
same,concentration in blood,human; 66 h,51000 ng/mL
same,concentration in blood,human; 72 h,55100 ng/mL
same,concentration in blood,human; 90 h,49000 ng/mL
same,concentration in blood,human; 96 h,64900 ng/mL
same,concentration in blood,human; 160 h,28900 ng/mL
